Test results taken from ChEMBL document CHEMBL4689842, “EUbOPEN Chemogenomics Library wave 1” (2021).

Key:
Format in all cases: toxicity, cell-based
U2OS [1] = assay: Multiplex assay against U2OS; settings: human
How it was run: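 Live cells carried four stains from seeding: Hoechst33342, BioTracker Green Microtubule Cytoskeleton Dye, MitoTracker Red and Annexin V Alexa Fluor 680. They were imaged on a CQ1 microscope at 37°C and 5% CO2 after compound addition. Using CellPathfinder machine-learning gating, cells were split into Hoechst high-intensity objects or normal cells, normal cells into healthy, pyknosed or fragmented nuclei, and pyknosed cells into mitotic or apoptotic; tubulin, mitochondrial-mass and membrane-permeability phenotypes are per cents of healthy-nucleus cells.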

HEK-293T = assay: Incucyte cell viability with HEK293T; settings: human, 10 µM, compound concentration 10 uM; note: filed as whole numbers so only -1 and 0 and 1 occur
U2OS [2] = assay: Incucyte cell viability with U2OS; settings: human, 10 µM, compound concentration 10 uM; note: filed as whole numbers so only -1 and 0 and 1 occur
[3] = 12 h, 1 µM, compound concentration 1 uM, replicate 1
[4] = 12 h, 1 µM, compound concentration 1 uM, replicate 2
[5] = 12 h, 10 µM, compound concentration 10 uM, replicate 1
[6] = 12 h, 10 µM, compound concentration 10 uM, replicate 2
[7] = 24 h, 1 µM, compound concentration 1 uM, replicate 1
[8] = 24 h, 1 µM, compound concentration 1 uM, replicate 2
[9] = 24 h, 10 µM, compound concentration 10 uM, replicate 1
[10] = 24 h, 10 µM, compound concentration 10 uM, replicate 2
[11] = 48 h, 1 µM, compound concentration 1 uM, replicate 1
[12] = 48 h, 1 µM, compound concentration 1 uM, replicate 2
[13] = 48 h, 10 µM, compound concentration 10 uM, replicate 1
[14] = 48 h, 10 µM, compound concentration 10 uM, replicate 2
[15] = 6 h, replicate number 1, timepoint 6 hours
[16] = 12 h, replicate number 1, timepoint 12 hours
[17] = 18 h, replicate number 1, timepoint 18 hours
[18] = 24 h, replicate number 1, timepoint 24 hours

## Cc1c(P(=S)(c2ccccc2)c2ccccc2)n2ccccc2[n+]1C/C=C/c1ccccc1.[Br-]
U2OS [1]; [3]
  Population Apoptotic (%): 54%
  Population Fragmented Nuclei (%): 21%
  Population Healthy Nuclei (%): 69%
  Population Hoechst High Intensity Objects (%): 5%
  Population Membrane Permeable-Phenotype (%): 13%
  Population Mitochondria Different-Phenotype (%): 35%
  Population Mitotic Cells (%): 45%
  Population Normal (%): 94%
  Population Pyknosed Nuclei (%): 9%
  Population Tubulin-Different-Phenotype (%): 26%
  Total Cell Count: 133
U2OS [1]; [4]
  Population Apoptotic (%): 75%
  Population Fragmented Nuclei (%): 50%
  Population Healthy Nuclei (%): 45%
  Population Hoechst High Intensity Objects (%): 22%
  Population Membrane Permeable-Phenotype (%): 10%
  Population Mitochondria Different-Phenotype (%): 50%
  Population Mitotic Cells (%): 25%
  Population Normal (%): 77%
  Population Pyknosed Nuclei (%): 4%
  Population Tubulin-Different-Phenotype (%): 31%
  Total Cell Count: 93
U2OS [1]; [5]
  Population Apoptotic (%): 89%
  Population Fragmented Nuclei (%): 28%
  Population Healthy Nuclei (%): 9%
  Population Hoechst High Intensity Objects (%): 21%
  Population Membrane Permeable-Phenotype (%): 88%
  Population Mitochondria Different-Phenotype (%): 100%
  Population Mitotic Cells (%): 10%
  Population Normal (%): 78%
  Population Pyknosed Nuclei (%): 61%
  Population Tubulin-Different-Phenotype (%): 100%
  Total Cell Count: 121
U2OS [1]; [6]
  Population Apoptotic (%): 94%
  Population Fragmented Nuclei (%): 21%
  Population Healthy Nuclei (%): 10%
  Population Hoechst High Intensity Objects (%): 8%
  Population Membrane Permeable-Phenotype (%): 83%
  Population Mitochondria Different-Phenotype (%): 83%
  Population Mitotic Cells (%): 5%
  Population Normal (%): 91%
  Population Pyknosed Nuclei (%): 68%
  Population Tubulin-Different-Phenotype (%): 83%
  Total Cell Count: 108
U2OS [1]; [7]
  Population Apoptotic (%): 55%
  Population Fragmented Nuclei (%): 12%
  Population Healthy Nuclei (%): 73%
  Population Hoechst High Intensity Objects (%): 5%
  Population Membrane Permeable-Phenotype (%): 12%
  Population Mitochondria Different-Phenotype (%): 18%
  Population Mitotic Cells (%): 45%
  Population Normal (%): 94%
  Population Pyknosed Nuclei (%): 13%
  Population Tubulin-Different-Phenotype (%): 12%
  Total Cell Count: 174
U2OS [1]; [8]
  Population Apoptotic (%): 75%
  Population Fragmented Nuclei (%): 55%
  Population Healthy Nuclei (%): 40%
  Population Hoechst High Intensity Objects (%): 33%
  Population Membrane Permeable-Phenotype (%): 9%
  Population Mitochondria Different-Phenotype (%): 31%
  Population Mitotic Cells (%): 25%
  Population Normal (%): 66%
  Population Pyknosed Nuclei (%): 3%
  Population Tubulin-Different-Phenotype (%): 15%
  Total Cell Count: 124
U2OS [1]; [9]
  Population Fragmented Nuclei (%): 34%
  Population Healthy Nuclei (%): 4%
  Population Hoechst High Intensity Objects (%): 14%
  Population Membrane Permeable-Phenotype (%): 75%
  Population Mitochondria Different-Phenotype (%): 100%
  Population Normal (%): 85%
  Population Pyknosed Nuclei (%): 61%
  Population Tubulin-Different-Phenotype (%): 100%
  Total Cell Count: 154
U2OS [1]; [10]
  Population Apoptotic (%): 100%
  Population Fragmented Nuclei (%): 23%
  Population Healthy Nuclei (%): 38%
  Population Hoechst High Intensity Objects (%): 26%
  Population Membrane Permeable-Phenotype (%): 81%
  Population Mitochondria Different-Phenotype (%): 81%
  Population Mitotic Cells (%): 0%
  Population Normal (%): 73%
  Population Pyknosed Nuclei (%): 38%
  Population Tubulin-Different-Phenotype (%): 81%
  Total Cell Count: 163
U2OS [1]; [11]
  Population Fragmented Nuclei (%): 7%
  Population Healthy Nuclei (%): 85%
  Population Hoechst High Intensity Objects (%): 5%
  Population Membrane Permeable-Phenotype (%): 3%
  Population Mitochondria Different-Phenotype (%): 13%
  Population Normal (%): 94%
  Population Pyknosed Nuclei (%): 7%
  Population Tubulin-Different-Phenotype (%): 11%
  Total Cell Count: 277
U2OS [1]; [12]
  Population Apoptotic (%): 60%
  Population Fragmented Nuclei (%): 42%
  Population Healthy Nuclei (%): 49%
  Population Hoechst High Intensity Objects (%): 25%
  Population Membrane Permeable-Phenotype (%): 5%
  Population Mitochondria Different-Phenotype (%): 21%
  Population Mitotic Cells (%): 40%
  Population Normal (%): 74%
  Population Pyknosed Nuclei (%): 8%
  Population Tubulin-Different-Phenotype (%): 8%
  Total Cell Count: 213
U2OS [1]; [13]
  Population Fragmented Nuclei (%): 43%
  Population Healthy Nuclei (%): 3%
  Population Hoechst High Intensity Objects (%): 19%
  Population Membrane Permeable-Phenotype (%): 66%
  Population Mitochondria Different-Phenotype (%): 100%
  Population Normal (%): 80%
  Population Pyknosed Nuclei (%): 53%
  Population Tubulin-Different-Phenotype (%): 100%
  Total Cell Count: 207
U2OS [1]; [14]
  Population Apoptotic (%): 100%
  Population Fragmented Nuclei (%): 75%
  Population Healthy Nuclei (%): 18%
  Population Hoechst High Intensity Objects (%): 21%
  Population Membrane Permeable-Phenotype (%): 75%
  Population Mitochondria Different-Phenotype (%): 75%
  Population Mitotic Cells (%): 0%
  Population Normal (%): 78%
  Population Pyknosed Nuclei (%): 6%
  Population Tubulin-Different-Phenotype (%): 75%
  Total Cell Count: 153
HEK-293T; 0 h, replicate number 2, timepoint 0 hours
  Growth Rate: 1
HEK-293T; [15]
  Growth Rate: 0
HEK-293T; [16]
  Growth Rate: 0
HEK-293T; [17]
  Growth Rate: 0
HEK-293T; [18]
  Growth Rate: 0
U2OS [2]; [15]
  Growth Rate: 0
U2OS [2]; [16]
  Growth Rate: 0
U2OS [2]; [17]
  Growth Rate: 0
U2OS [2]; [18]
  Growth Rate: 0
